Active and inactive are the calls of the source. The rule behind the calls is not given here.
Legend:
[1] = test system: A549; experiment: Induction of apoptosis in human A549 cells assessed as induction of ROS production after 12 hrs using DCF-DA staining by flow cytometry analysis; format: functional, cell-based
Method in brief: (§1)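 Intracellular ROS in A549 cells after 12 h at 1, 3, 10, 30 μM, with 5 mM H2O2 as reference, measured by flow cytometry with DCF-DA probe; fold fluorescence over vehicle control; mean ± SEM, three independent determinations.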

[2] = test system: A549; experiment: Induction of apoptosis in human A549 cells assessed as loss of mitochondrial membrane potential at 10 to 30 uM after 12 to 24 hrs by flow cytometry analysis; format: functional, cell-based
Method in brief: (§2)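 A549 cells treated 12 and 24 h, stained with rhodamine 123 for 30 min at 37 °C; mean fluorescence by FACScan flow cytometry; CCCP (50 μM) used as depolarising control; mean ± SEM of three independent determinations.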

[3] = test system: A549; experiment: Cell cycle arrest in human A549 cells assessed as accumulation at G2/M phase at 10 uM after 24 hrs using propidium iodide staining by flow cytometry analysis (reference value: 35.2 +/- 2.3%); format: functional
[4] = test system: A549; experiment: Induction of apoptosis in human A549 cells assessed as DNA level at 3 to 30 uM using propidium iodide staining by flow cytometry analysis; format: functional, cell-based; conditions: TDE = time-dependent effect
Method in brief: (§3)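 A549 cells treated at 3, 10 or 30 μM for 24, 36 or 48 h, fixed, stained with propidium iodide; hypodiploid apoptotic fraction counted by FACScan flow cytometry; mean ± SEM of three determinations versus vehicle control.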

[5] = test system: A549; experiment: Cytotoxicity against human A549 cells after 48 hrs by MTT assay; format: functional, cell-based
Method in brief: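 Viability of A549 cells measured by mitochondrial MTT reduction after 24 and 48 h incubation with indicated concentrations; IC50 at 48 h; mean ± SEM of three determinations, each in triplicate.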

[6] = test system: A549; experiment: Cell cycle arrest in human A549 cells assessed as accumulation at G0/G1 phase at 10 uM after 36 hrs using propidium iodide staining by flow cytometry analysis (reference value: 53.1 +/- 1.2%); format: functional
[7] = test system: A549; experiment: Induction of apoptosis in human A549 cells assessed as induction of cleaved PARP protein expression at 10 uM after 26 to 36 hrs by Western blot analysis; format: functional, cell-based; conditions: in the assay text read “24 to 36 hrs” for “26 to 36 hrs”
Method in brief: (§4)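 A549 cells given 10 μM for 6, 12, 24, 36 h; lysates blotted (40 μg protein, SDS-PAGE, PVDF) for caspase-3/-8/-9, PARP, survivin, Bad, Bcl-xL; ECL detection; survivin bands quantified densitometrically; three independent experiments.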

[8] = test system: A549; experiment: Cell cycle arrest in human A549 cells assessed as accumulation at G2/M phase at 10 uM after 48 hrs using propidium iodide staining by flow cytometry analysis (reference value: 31.9 +/- 1.4%); format: functional
[9] = test system: A549; experiment: Induction of apoptosis in human A549 cells assessed as induction of ROS production at 1 uM after 12 hrs using DCF-DA staining by flow cytometry analysis relative to control; format: functional; method in brief: as §1
[10] = test system: A549; experiment: Cell cycle arrest in human A549 cells assessed as accumulation at sub-G1 phase at 10 uM after 24 hrs using propidium iodide staining by flow cytometry analysis (reference value: 2 +/- 0.3%); format: functional
[11] = test system: Caco-2; experiment: Cytotoxicity against human Caco2 cells after 48 hrs by SRB assay; conditions: Caco-2, 48 h
[12] = test system: A549; experiment: Induction of apoptosis in human A549 cells assessed as downregulation of cyclin D1, cyclin E, Cdk 2, and Cdk 4 protein levels at 10 uM after 6 to 36 hrs by Western blot analysis; format: functional, cell-based
Method in brief: (§5)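 A549 lysates after 10 μM for 6, 12, 24, 36 h, or 1, 3, 10 μM for 24 h; 40 μg protein on 8–12% SDS gels, PVDF transfer, primary antibodies 1 h at room temperature, ECL detection; three independent experiments.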

[13] = test system: A549; experiment: Induction of apoptosis in human A549 cells assessed as induction of ROS production at 10 uM after 12 hrs using DCF-DA staining by flow cytometry analysis relative to control; format: functional; method in brief: as §1
[14] = test system: A549; experiment: Induction of apoptosis in human A549 cells assessed as induction of ROS production at 30 uM after 12 hrs using DCF-DA staining by flow cytometry analysis relative to control; format: functional; method in brief: as §1
[15] = test system: A549; experiment: Induction of apoptosis in human A549 cells assessed as induction of ROS production at 10 uM after 5 hrs using DCF-DA staining by flow cytometry analysis in presence of Tiron; format: functional, cell-based
Method in brief: (§6)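 Cells pretreated 1 h with or without 1 mM Tiron, then 10 μM for 1, 3 or 5 h; intracellular ROS read by DCF-DA flow cytometry; mean ± SEM of three independent determinations versus vehicle.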

[16] = test system: A549; experiment: Induction of apoptosis in human A549 cells assessed as proteolytic cleavage of inactive procaspase-8, 9, and 3 into active caspase-8, 9, and 3 at 10 uM by Western blot analysis; format: functional, cell-based; conditions: TDE = time-dependent effect; method in brief: as §4
[17] = test system: A549; experiment: Induction of apoptosis in human A549 cells assessed as loss of mitochondrial membrane potential at 50 uM after 12 to 24 hrs by flow cytometry analysis; format: functional, cell-based; method in brief: as §2
[18] = test system: A549; experiment: Cell cycle arrest in human A549 cells assessed as accumulation at S phase at 10 uM after 48 hrs using propidium iodide staining by flow cytometry analysis (reference value: 9.5 +/- 0.7%); format: functional
[19] = test system: A549; experiment: Induction of apoptosis in human A549 cells assessed as induction of ROS production at 10 uM using DCF-DA staining by flow cytometry analysis relative to control; format: functional, cell-based; conditions: TDE = time-dependent effect; method in brief: as §6
[20] = test system: A549; experiment: Induction of apoptosis in human A549 cells assessed as downregulation of cyclin D1, cyclin E, Cdk 2, and Cdk 4 protein levels after 24 hrs by Western blot analysis; format: functional, cell-based; method in brief: as §5
[21] = test system: A549; experiment: Induction of apoptosis in human A549 cells assessed as hypodiploid DNA content at 10 to 20 uM after 48 hrs by flow cytometry analysis in presence of Z-VAD-fmk; format: functional, cell-based
Method in brief: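 Cells preincubated 2 h with or without 50 μM Z-VAD-fmk, then exposed to indicated concentrations for 48 h; hypodiploid DNA content read by flow cytometry; mean ± SEM of three independent determinations.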

[22] = test system: A549; experiment: Cell cycle arrest in human A549 cells assessed as accumulation at sub-G1 phase at 10 uM after 36 hrs using propidium iodide staining by flow cytometry analysis (reference value: 1.7 +/- 0.4%); format: functional
[23] = test system: A549; experiment: Induction of apoptosis in human A549 cells assessed as induction of ROS production at 3 uM after 12 hrs using DCF-DA staining by flow cytometry analysis relative to control; format: functional; method in brief: as §1
[24] = test system: A549; experiment: Cell cycle arrest in human A549 cells assessed as accumulation at G0/G1 phase at 10 uM after 24 hrs using propidium iodide staining by flow cytometry analysis (reference value: 51 +/- 1.1%); format: functional
[25] = Cytotoxicity against human HT1080 cells after 48 hrs by SRB assay; conditions: HT-1080, 48 h
[26] = test system: A549; experiment: Induction of apoptosis in human A549 cells assessed as DNA level after 24 to 48 hrs using propidium iodide staining by flow cytometry analysis; format: functional, cell-based; method in brief: as §3
[27] = test system: A549; experiment: Induction of apoptosis in human A549 cells assessed as reduction of Bcl-xL expression at 10 uM after 6 to 36 hrs by Western blot analysis; format: functional, cell-based; method in brief: as §4
[28] = test system: SW1353; experiment: Cytotoxicity against human SW1353 cells after 48 hrs by SRB assay; conditions: SW1353, 48 h
[29] = test system: A549; experiment: Cell cycle arrest in human A549 cells assessed as accumulation at G0/G1 phase at 10 uM after 48 hrs using propidium iodide staining by flow cytometry analysis (reference value: 57.3 +/- 0.9%); format: functional
[30] = test system: A549; experiment: Cell cycle arrest in human A549 cells assessed as accumulation at G2/M phase at 10 uM after 36 hrs using propidium iodide staining by flow cytometry analysis (reference value: 35.8 +/- 1.8%); format: functional
[31] = test system: A549; experiment: Induction of apoptosis in human A549 cells assessed as increase in expression of LC3-II at 10 uM by Western blot analysis; format: functional, cell-based; conditions: TDE = time-dependent effect
Method in brief: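 A549 cells with or without 10 μM for 6, 12, 24, 36 h; LC3 detected by Western blot with ECL; LC3 II band quantified by image analysis; three independent experiments.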

[32] = test system: A549; experiment: Induction of apoptosis in human A549 cells assessed as reduction of survivin expression at 10 uM by Western blot analysis; format: functional, cell-based; conditions: TDE = time-dependent effect; method in brief: as §4
[33] = Cytotoxicity against human Hep3B cells after 48 hrs by SRB assay
[34] = test system: A549; experiment: Cell cycle arrest in human A549 cells assessed as accumulation at S phase at 10 uM after 24 hrs using propidium iodide staining by flow cytometry analysis (reference value: 12 +/- 1.4%); format: functional
[35] = test system: A549; experiment: Induction of apoptosis in human A549 cells assessed as reduction of Bad proteins expression at 10 uM after 6 to 36 hrs by Western blot analysis; format: functional, cell-based; method in brief: as §4
[36] = test system: A549; experiment: Cell cycle arrest in human A549 cells assessed as accumulation at S phase at 10 uM after 36 hrs using propidium iodide staining by flow cytometry analysis (reference value: 9.6 +/- 0.9%); format: functional
[37] = test system: A549; experiment: Cytotoxicity against human A549 cells after 48 hrs by SRB assay; format: functional, cell-based
Method in brief: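 A549 cells exposed to a range of concentrations for 48 h, fixed and stained with sulforhodamine B to measure cell number; IC50 from three independent determinations, mean ± SEM.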

[38] = test system: A549; experiment: Induction of apoptosis in human A549 cells assessed as induction of ROS production at 5 mM after 12 hrs using DCF-DA staining by flow cytometry analysis relative to control; format: functional; method in brief: as §1
[39] = test system: A549; experiment: Cell cycle arrest in human A549 cells assessed as accumulation at sub-G1 phase at 10 uM after 48 hrs using propidium iodide staining by flow cytometry analysis (reference value: 1.5 +/- 0.1%); format: functional
[40] = Cytotoxicity against human HuH7 cells after 48 hrs by SRB assay; conditions: Huh-7, 48 h

## CC1CC(=O)c2c(cc3c(-c4c(O)cc(O)c5c(O)c6c(cc45)OC(C)CC6=O)c(O)cc(O)c3c2O)O1 (configuration not stated) [CEPHALOCHROMIN]
[1]
  Activity: Dose-dependent effect
[2]
  Activity: Active
[3]
  Activity: 32.7%
[4]
  Activity: tde
[5]
  Activity: Dose-dependent effect
[5]; A549, 48 h
  IC50: 5.22 µM
[6]
  Activity: 53.7%
[7]
  Activity: Active
[8]
  Activity: 27.9%
[9]
  fold change (FC): 1.24
[10]
  Activity: 3.8%
[11]
  IC50: 12.4 µM
[12]
  Activity: Active
[13]
  fold change (FC): 2.87
[14]
  fold change (FC): 4.65
[15]
  Activity: inactive
[16]
  Activity: tde
[17]
  Activity: Active
[18]
  Activity: 4.4%
[19]
  Activity: tde
[20]
  Activity: Dose-dependent effect
[21]
  Activity: inactive
[22]
  Activity: 9.8%
[23]
  fold change (FC): 1.89
[24]
  Activity: 59.6%
[25]
  IC50: 4.98 µM
[26]
  Activity: Dose-dependent effect
[27]
  Activity: Active
[28]
  IC50: 3.54 µM
[29]
  Activity: 52.1%
[30]
  Activity: 32.3%
[31]
  Activity: tde
[32]
  Activity: tde
[33]
  IC50: 14.3 µM
[34]
  Activity: 3.9%
[35]
  Activity: inactive
[36]
  Activity: 4.2%
[37]
  Activity: Dose-dependent effect
[37]; A549, 48 h
  IC50: 2.72 µM
[38]
  fold change (FC): 7.2
[39]
  Activity: 15.5%
[40]
  IC50: 4.64 µM
